High-throughput results (PubChem BioAssay)
A selection: hits, their analogues and other compounds. The true share with any hit is near 2.4%.
Rtt109 HAT inh: C. albicans Rtt109 histone acetyltransferase inhibition | Q5AAJ8 | inhibition, % at 34.9 µM | purified Rtt109/Vps75, ThioGlo CoA-SH fluorescence, 4 h | 330,000 tested, 0.16% active | AID 540336;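 active = inhibition of at least 50% in every replicate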
HIV Env fusion: HIV envelope-mediated fusion inhibition. HeLa-JRFL Env/CEM21 cell fusion, luciferase. inhibition, % at 12.3 µM. 360,000 tested, 1.1% active. AID 651610;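 active = mean replicate inhibition score of at least 50 and every replicate individually at or above 50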
INS-1E GSIS act: primary screen for activators of insulin secretion dependent on glucose, INS-1E cells, GLuc reporter luminescence | INS-1E GLuc reporter insulin secretion, 2-3 h | activation, % at 16.6 µM | 370,000 tested, 0.61% active | AID 743287;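 active = lowest replicate activation of at least 40%, so every replicate reaches that level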
dFosB act-1: activators of mouse delta FosB homodimer; purified delta FosB, TAMRA-CDK5 oligo fluorescence polarization; percent of positive-control signal above neutral wells; activation, % at 25 µM; 340,000 tested, 0.99% active;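 active = mean activation above about 17%, with every replicate also reaching it, limit read from the data, passing the limit was not always enough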
Target sequence (P13346 whole entry, looked up): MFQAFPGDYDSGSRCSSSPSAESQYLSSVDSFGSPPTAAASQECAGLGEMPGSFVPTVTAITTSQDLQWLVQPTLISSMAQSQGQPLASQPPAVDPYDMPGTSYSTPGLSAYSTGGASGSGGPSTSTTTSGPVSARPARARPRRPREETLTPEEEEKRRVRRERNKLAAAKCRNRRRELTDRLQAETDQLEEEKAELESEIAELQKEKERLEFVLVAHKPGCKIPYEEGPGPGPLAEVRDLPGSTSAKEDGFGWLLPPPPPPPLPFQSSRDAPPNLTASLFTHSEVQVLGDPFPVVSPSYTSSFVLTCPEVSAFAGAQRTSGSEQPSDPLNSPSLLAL
miR122 inh: miR-122 inhibition in Huh7 cells. Huh7 miR-122 Renilla luciferase sensor, 48 h; neutral wells = 0, positive control = 100. activation (reporter increase), % at 12.5 µM. 340,000 tested, 0.3% active;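 active = mean replicate activation score at least 90 and every replicate individually at or above 90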;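 also: higher luciferase means less miR-122 activity so hits act as miR-122 inhibitors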
Cneo AK release: causes C. neoformans cell lysis | 360,000 tested, 0.2% active | adenylate kinase release luminescence, 4 h; normalised: neutral wells 0, clomiphene wells 100 | AID 651654 | lysis activity, % at 15 µM;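 active = mean lysis activity across replicates of at least 80%, whatever share of replicates individually reach that level; inactive = mean lysis activity below 80%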
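Assay system: log-phase C. neoformans yeast / Quantity: yeast cell density of 5 × 10^6 cells/mL / Medium: fresh YPD growth medium / Compound: single dose / Timing: static 4 h at 37 °C with compound, 1 h detection / Measured by: adenylate kinase release luminescence / Read-out: lysis from increased AK signal / Benchmarks: Clomiphene as positive lysis control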
dFosB act-2: activators of mouse delta FosB homodimer DNA binding. shares compounds with dFosB act-1. AID 588690. activation, % at 24.9 µM. purified delta FosB, TAMRA-CDK5 oligo fluorescence polarization; normalised: neutral wells 0, positive control 100. 2,400 tested, under 10 active;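 active = highest replicate activation at or above 34% and every replicate reaching that threshold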;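 also: higher polarization means more probe DNA bound by delta FosB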
Hits are given with their value; - = inactive; ? = inconclusive; . = no result given; [ ] = remark or other dose.

SMILES	Rtt109 HAT inh	HIV Env fusion	INS-1E GSIS act	dFosB act-1	miR122 inh	Cneo AK release	dFosB act-2
O=C(C[C@@H]1CC[C@H]2[C@@H](COC[C@@H](O)CN2C(=O)c2ccncc2)O1)NC1Cc2ccccc2C1	.	.	-	.	-	-	.
CC(=O)N(C)C[C@@H]1Oc2cc(-c3ccccc3C)ccc2S(=O)(=O)N([C@H](C)CO)C[C@@H]1C	.	-	-	.	-	-	.
Cc1sc(NC(=O)c2sc3nc4c(C)cccc4cc3c2N)c(C#N)c1C	.	-	.	-	-	-	.
Cc1ccc(S(=O)(=O)N(C)C[C@@H]2Oc3ccc(NS(=O)(=O)c4c(C)noc4C)cc3CC(=O)N([C@H](C)CO)C[C@@H]2C)cc1	.	61.7[16.7 µM]	-	.	-	-	.
COc1ccc2[nH]c3c(NCCN(C(C)C)C(C)C)ncnc3c2c1	-	.	.	-	-	-	.
CC(=O)NC(=S)Nc1ccc(NC(=O)COc2ccc(Cl)cc2Cl)cc1	-	-	.	73	-	-	-
C[C@H]1CN([C@@H](C)CO)C(=O)c2cc(NC(=O)Nc3ccc(C(F)(F)F)cc3)ccc2O[C@H]1CN(C)C(=O)Nc1ccccc1	.	.	-	.	-	-	.
CN(c1ccccc1)S(=O)(=O)c1nnc(NC(=O)COc2ccccc2)s1	-	-	-	19.8	-	-	-
O=C1O[C@@H](c2ccccc2)[C@@H](c2ccccc2)N2[C@@H](c3ccccc3OCCO)[C@]3(C(=O)Nc4ccc(C#CCCO)cc43)[C@@H](C(=O)O)[C@H]12	.	-	.	.	.	-	.
COc1ccc(-n2nc(C(=O)NCC(=O)Nc3cccc(Cl)c3)c3ccccc3c2=O)cc1	-	-	-	39.4	-	-	-
Cc1[nH]n(-c2ccccc2)c(=O)c1/C=N/NC(=O)c1cccc([N+](=O)[O-])c1	-	.	.	-	-	-	.
O=c1[nH]c2cc3c(cc2cc1C(c1nnnn1Cc1ccccc1)N1CCN2CCCC2C1)OCCO3 (configuration not stated)	-	-	.	22.2	-	-	-
COc1ccc(Cl)cc1NC(=O)Cn1nnc(C(=O)NCc2ccc3c(c2)OCO3)c1N	-	-	-	39	-	-	-
O=C(NCC[C@H]1CC[C@H](NC(=O)C2CCC2)[C@H](CO)O1)c1cnccn1	.	-	-	.	.	-	.
COc1ccc([C@H]2CC=CC[C@H](C)Oc3ccccc3C(=O)N(C)[C@@H](C)C(=O)N2)c(OC)c1 (mixture of isomers)	.	.	-	.	.	.	.
O=[N+]([O-])c1ccc2c(c1)/C(=N\O)c1ccccc1-2	-	-	-	27.1	-	-	-
CCOC(=O)N(C)C[C@H]1OCc2cn(nn2)CCCC(=O)N([C@H](C)CO)C[C@H]1C	.	-	-	.	-	-	.
Cc1cc(CN2C(=O)c3ccccc3C2=O)on1	-	-	.	-	-	-	.
O=C(NCc1ccc2c(c1)OCO2)c1nnc(Cc2ccc(Cl)cc2)o1	-	-	-	27	-	-	-
O=C([C@H]1[C@H](CO)[C@H]2Cn3c(cccc3=O)[C@@H]1N2C(=O)c1ccccn1)N1CCCCC1	.	-	-	.	.	-	.
CC(C)NC(=O)Nc1ccc2c(c1)CC(=O)N([C@@H](C)CO)C[C@@H](C)[C@H](CN(C)C(=O)NC(C)C)O2	.	.	-	.	-	-	.
Cc1ccc(Nc2nc(N)nc(CSc3nc4ccccc4s3)n2)cc1	-	?	.	53	-	-	-
C=CCN(C(=O)COc1ccccc1)c1nnc(-c2ccncc2)s1	-	-	.	22	-	-	-
Cc1cc(C(=O)N/N=C/c2cc(Br)cc(Br)c2OC(=O)c2cccc(F)c2)n[nH]1	-	-	-	52.7	-	.	-
O=C(NNc1ccccn1)C(c1ccccc1)c1ccccc1	.	-	-	-	-	-	.
SMILES	Rtt109 HAT inh	HIV Env fusion	INS-1E GSIS act	dFosB act-1	miR122 inh	Cneo AK release	dFosB act-2
CN(c1ccccc1)S(=O)(=O)c1nnc(NC(=O)COc2ccccc2F)s1	-	-	-	33.4	-	-	-
COc1ccc(-n2c(=O)c3c4c(sc3n(CC(N)=O)c2=O)CCCCC4)cc1	-	-	.	30	.	.	-
COc1ccc(CC(=O)OCC(=O)N2CCCc3ccccc32)cc1OC	-	-	111	-	-	.	.
CN(C)c1nc(OCCOC(=O)Nc2ccc(Cl)cc2Cl)nc(N(C)C)n1	-	.	-	-	-	.	.
C[C@@H]1CN([C@@H](C)CO)C(=O)c2cc(NS(=O)(=O)c3cccs3)ccc2O[C@@H](C)CCCCO[C@@H]1CN(C)Cc1ccc(C(F)(F)F)cc1	.	-	-	.	-	-	.
Cc1cccc(NC(=S)N/N=C/c2ccc(Cl)c([N+](=O)[O-])c2)c1	-	-	-	20	-	-	-
N=c1oc2cc(O)ccc2cc1C(=O)Nc1ccc(Cl)cc1	-	-	-	27	-	-	-
O=C(N/N=C\C=C\c1ccc(Br)cc1)c1ccc2c(c1)OCO2	-	-	-	24	-	-	-
Cc1ccc2nc(NC(=O)c3ccc(Cl)s3)sc2c1	-	-	-	25.9	-	-	-
C/C(=N/NC(=O)c1cc2ccccc2cc1O)C1C(=O)c2ccccc2C1=O	-	-	.	-	-	-	.
COc1ccc(Cc2nc3c4c(ncn3n2)Oc2c(ccc3ccccc23)C4c2ccc(OC)c(OC)c2)cc1 (configuration not stated)	-	-	-	32	.	.	-
COc1ccc(NC(=O)CCn2c(=S)[nH]c3ccccc3c2=O)cc1OC	-	-	-	24	-	-	-
COc1ccc(/C=N/n2c(=O)[nH]c3c([nH]c4ccc(Br)cc43)c2=O)cc1CN1CCOCC1	-	-	.	28.3	-	-	-
Cc1ccc2nc(NC(=O)c3ccc(N4C(=O)CCC4=O)cc3)sc2c1	-	-	-	-	.	.	.
COc1ccccc1C=NN=C(N)C(N)=NN=Cc1ccccc1OC	-	-	-	70	-	-	?
CCN(CC)CCN(C(=O)c1ccc(C(=O)c2ccccc2)cc1)c1nc2c(OC)cccc2s1	-	-	-	33.4	-	-	-
CC(SC(=S)N(C)Cc1cccs1)C(=O)O (configuration not stated)	-	-	-	-	.	.	.
O=C(Nc1cccnc1)c1cccc(-c2cc3ccccc3oc2=O)c1	-	-	-	46	.	.	-
COc1ccccc1CNC(=O)c1ccc(OCc2c(C)noc2C)c(OC)c1	-	-	.	-	-	-	.
CN(C)CCCN(C(=O)COc1ccccc1)c1nc2ccc(F)cc2s1	-	-	-	-	.	.	.
